Assay: Toxicity liver stage against HepG2, at 10uM
Format: cell-based
Set-up: test concentration 10 uM, cell line HepG2-A16-CD81EGFP
Settings: human, HepG2-A16-CD81EGFP cells; read-out: INHIBITION
How it was run: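 Uninfected HepG2-A16-CD81EGFP cells, 3 × 10^3 per well, 1536-well, plated on prespotted compound at 10 μM final, parasite-free screening media added to match infected plates; puromycin 10 μM positive, DMSO 0.5% negative; run in parallel with 48 h PbLuc assay at 37 °C, 5% CO2; viability by CellTiter-Glo luminescence, normalized to controls.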

Compound | cytotoxicity at 10 µM [%]
Cc1ccc(-c2cn3c(n2)CO[C@@H](CNCc2nccs2)C3)cc1 | -7.31
O=C(Nc1nc2c(s1)CCC2)NC1CCCC1 | -8.6
O=C(N[C@]12CC1CN(C(=O)c1ccco1)C2)c1cccc(F)c1 (stereo not given in full) | -15.3
CC(C)CNC(=O)c1nc2c(s1)CCN(C(=O)c1cccnc1)CC2 | 7.1
Cc1ccccc1N1CC2(CCN(c3nncs3)C2)CC1=O (stereo not given) | -7.74
CCC1=N[C@@]2(CC[C@@H]3CN(S(=O)(=O)CC(C)C)C[C@@H]32)C(=O)N1CC | 0.167
O=C(NCCCN1CCCC1=O)c1nc(-c2ccc3cc[nH]c3c2)no1 | -7.99
Cc1ncncc1C(=O)N1CCOC(C)(C(=O)NC2CCCC2)C1 (stereo not given) | -36.4
CSCC(CCO)Nc1nc(C(F)F)nc2ccccc12 (stereo not given) | -5.52
O=C(O)c1cnc(OCC2CC2)c(Cl)c1 | -5.38
Cc1noc(C2CCN(Cn3cc(Br)cn3)CC2)n1 | 0.277
O=C(NCc1nncn1C1CC1)C1(c2ccccc2)CCOCC1 | 3.31
COc1ccc(CNC(=O)N2CCCN(CC3CCCCC3)CC2)cn1 | -3.36
Cc1noc(C)c1CC(=O)NCCN1CCN(S(C)(=O)=O)CC1 | -5.87
COCCNC(=O)Nc1ccc(CN2CCOC2=O)cc1 | -4.62
CCc1nc(CNC(=O)Nc2nc(COC)cs2)cs1 | -0.67
CCn1ncc2c1CCCC2NCc1csc(COC)n1 (stereo not given) | 1.17
CNC(=O)c1ccc(OC)c(NCc2noc(-c3ccsc3)n2)c1 | 0.736
Cn1cc(CNC(=O)C2COCC(=O)N2Cc2ccccc2)cn1 (stereo not given) | -4.88
Cc1cccc(NC(=O)NC2CCN(C3CCOC3)CC2)c1 (stereo not given) | 4.24
CCC[C@@H](NC(N)=O)C(=O)N1Cc2ccccc2-c2ccccc2C1 | 5.17
O=S(=O)(Cc1ccccc1Cl)NC(CO)c1ccco1 (stereo not given) | -6.86
CCn1c(Cn2cccn2)nnc1C1CCN(Cc2ccc(C)o2)CC1 | -1.14

Compound | cytotoxicity at 10 µM [%]
Cc1ccsc1-c1nnc(SCC(=O)O)n1C(C)c1ccccc1 (stereo not given) | -4.65
O=C1CCC2(CCN(Cc3nccs3)CC2)CN1CCCO | -7.56
Cc1ccsc1CN(CCN(C)C)C(=O)c1ccc(C#N)nc1 | -120
O=C(Nc1ccccc1OCCc1ccccn1)N1CC[C@@H](O)C1 | 4.4
CNC(=O)[C@@H]1C[C@@H](N)CN1Cc1cc2cc(C)cc(C)c2[nH]c1=O | -5.23
Cc1nc(N)nc(C)c1CC(=O)N1CCCN(CC2CC2)C(C(C)C)C1 (stereo not given) | -142
CSCC[C@H](NC(C)=O)c1nc(CCc2ccccc2)n[nH]1 | 5.08
Cc1ccc(C(=O)N2CC[C@H](N3CCOCC3)[C@H](CCCO)C2)cc1O | -154
Nc1cc(-c2cccc3ccnn23)ccn1 | 0.858
CCc1noc(CN2CCCN(Cc3cccs3)CC2)n1 | 2.76
O=C(CCOc1cccc(F)c1)N1CCCC1Cn1cccn1 (stereo not given) | -5.7
Clc1cccc(Cl)c1-c1nnc(CNCCn2cccn2)o1 | -6.46
CC(C)NC(=O)c1cc(Br)c2c(c1)OCCO2 | -13.3
COc1c(C2CCCN2C(=O)c2ccc(C#N)c(C)n2)c(C)nn1C (stereo not given) | -8.45
CCn1cc(CN2CCCN(C(=O)c3ccc(C)nc3)CC2)cn1 | -10.4
O=C(c1ccc2[nH]nnc2c1)N1CCCC(n2cccn2)C1 (stereo not given) | -1.56
O=C(NCC1CC1)c1nc2c(o1)CN(CC1CC1)C2 | -147
CN(C)C(=O)COCC1CN(Cc2cccs2)Cc2ncn(C)c21 (stereo not given) | 13.1
OC(CN1CCN(Cc2ccc(F)c(F)c2)CC1)C1CC1 (stereo not given) | -22.2
CCS(=O)(=O)N1CCC[C@]2(C(=O)N(C)C)CN(c3ncccn3)C[C@@H]2C1 | -3.26
COCCN1C(=O)[C@@H]2CC[C@H]1CN(c1nccc(C3CCCC3)n1)C2 | 7.67
O=C(c1ccccc1)N1C[C@H]2CC[C@@H](C1)N(S(=O)(=O)c1cccnc1)C2 | -9.33

Source: ChEMBL document CHEMBL4513216, “Probing the Open Global Health Chemical Diversity Library for Multistage-Active Starting Points for Next-Generation Antimalarials” (ACS Infect Dis, 2020)
